One block for each molecule: values may come before it.
Assays:
Homo sapiens [1] = species on record: Homo sapiens; experiment: Relative potency to inhibit ADP-induced aggregation of human platelet rich plasma compared to that of dazoxiben, in vitro using pig aortal microsomes.; assay type: functional; settings: Aorta
Homo sapiens [2] = species on record: Homo sapiens; experiment: In vitro inhibition of ADP-induced aggregation of human platelet rich plasma in the presence of pig aortal microsomes.; assay type: functional; settings: Aorta
How it was run: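 Human citrated blood (0.38% citrate final), PRP by centrifugation at 200g, room temperature. Drug added to 1.0 mL PRP, 2 min at 37 °C with stirring (500 rpm), then pig aortal microsomes 3 min; microsome amount set by the dazoxiben standard. Aggregation induced by 5 μM ADP (final), read turbidimetrically.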

Homo sapiens [3] = species on record: Homo sapiens; experiment: In vitro inhibition of ADP-induced aggregation of human platelet rich plasma in the presence of pig aortal microsomes, at 5*10e-6 M compound concentration.
Rattus norvegicus [4] = experiment: Effect of perorally administered compound on systolic blood pressure and proteinuria was studied with a 5/6 renal ablated rat as a model of progressive injury; assay type: functional, Artery
How it was run: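 Male Munich Wistar rats (200-270 g) with 5/6 renal ablation were dosed in drinking water from 1 week post-surgery at 68, 205 or 410 mg/kg/day; controls received water. Conscious systolic pressure measured weekly by tail cuff. 24-h urinary protein measured every 2 weeks by the sulfosalicylic acid method.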

[5] = biological target: T1, Thromboxane-A synthase (Homo sapiens) (UniProt P24557); experiment: Relative potency of thromboxane A2 synthetase as reduced ADP-induced aggregation of human platelet rich plasma compared to dazoxiben; assay type: functional, cell-free
T1 sequence (whole entry): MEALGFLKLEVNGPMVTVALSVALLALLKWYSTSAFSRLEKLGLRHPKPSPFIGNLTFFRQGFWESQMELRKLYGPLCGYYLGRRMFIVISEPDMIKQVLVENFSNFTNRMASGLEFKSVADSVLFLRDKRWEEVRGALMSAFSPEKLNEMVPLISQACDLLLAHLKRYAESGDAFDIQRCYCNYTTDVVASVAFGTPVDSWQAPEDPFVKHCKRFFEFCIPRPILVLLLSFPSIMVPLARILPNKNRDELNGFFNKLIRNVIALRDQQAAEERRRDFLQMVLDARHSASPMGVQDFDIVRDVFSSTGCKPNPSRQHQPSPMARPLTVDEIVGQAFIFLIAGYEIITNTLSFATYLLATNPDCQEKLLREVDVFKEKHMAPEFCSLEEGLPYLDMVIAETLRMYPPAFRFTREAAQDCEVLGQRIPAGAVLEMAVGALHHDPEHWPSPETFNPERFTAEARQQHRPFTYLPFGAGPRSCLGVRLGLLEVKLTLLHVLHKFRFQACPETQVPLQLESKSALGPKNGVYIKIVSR

Mus musculus [6] = experiment: Activity at 20 mg/kg given intravenously against mortality in a pulmonary thromboembolism model in mice (10 animals) at -3h; assay type: functional; settings: route intravenous
How it was run: (§1)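 Male Swiss-Webster mice (22-26 g); test material given iv in 0.2 mL CMC before challenge (mostly at -3 h, one group at -1 h). At hour 0, collagen extract plus epinephrine hydrochloride given iv in 0.2 mL 0.9% saline via tail vein. The collagen amount was set per lot as the minimum giving 90-100% mortality in CMC-vehicle controls. Readout: % surviving at 24 h.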

Mus musculus [7] = experiment: Activity at 10 mg/kg given intravenously against mortality in a pulmonary thromboembolism model in mice (10 animals) at -3h; assay type: functional; settings: route intravenous; how it was run: as §1
Rattus norvegicus [8] = experiment: Concentration of thromboxane in serum of rats with 5/6 nephrectomy; when treated with compound at 410 mg/kg per day (n=4); assay type: functional, organism-based
How it was run: (§2)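 Male Munich Wistar rats, 200-270 g, 5/6 renal ablation (right nephrectomy plus ligation of arterial branches to two-thirds of left kidney) under 50 mg/kg brevital ip. Drug given in drinking water from 1 week post-surgery: 500 mg/L (68 mg/kg/day), 1500 mg/L (205 mg/kg/day), or 3000 mg/L (410 mg/kg/day) after 9 weeks. TXB2 measured by radioimmunoassay in urine (8-11 weeks) and serum (10-13 weeks); controls received water.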

Mus musculus [9] = experiment: Effect of TXA2 Synthetase inhibition (topically) upon inflammation in arachidonic acid induced ear edema in mice; assay type: functional
How it was run: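 Arachidonic acid-induced ear edema in mice; test material applied topically at 2 mg/mouse.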

Mus musculus [10] = experiment: Activity at 12.5 mg/kg given intravenously against mortality in a pulmonary thromboembolism model in mice (10 animals) at 3 hr; assay type: functional; settings: route intravenous; how it was run: as §1
Rattus norvegicus [11] = experiment: Concentration of thromboxane in urine of rats with 5/6 nephrectomy; when treated with compound at 205 mg/kg per day (n=5); assay type: functional, organism-based; how it was run: as §2
Mus musculus [12] = experiment: Effect of TXA2 Synthetase inhibition (topically) upon inflammation in 12-O-tetradecanoylphorbol acetate induced ear edema in mice; assay type: functional
Mus musculus [13] = experiment: Activity at 10 mg/kg given perorally against mortality in a pulmonary thromboembolism model in mice (10 animals) at -18h following oral administration; assay type: functional
How it was run: (§3)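 Male Swiss-Webster mice (22-26 g), 10 per group (one group of 9); test material given po in 0.2 mL CMC at -1, -3, -5 or -18 h before challenge. At hour 0, collagen extract plus epinephrine hydrochloride given iv via tail vein in 0.9% saline. The collagen amount was titrated per lot to 90-100% mortality in vehicle controls. Readout: % surviving at 24 h.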

Mus musculus [14] = experiment: Activity at 10 mg/kg given perorally against mortality in a pulmonary thromboembolism model in mice (10 animals) at -3h following oral administration; assay type: functional; how it was run: as §3
Rattus norvegicus [15] = experiment: Total glomeruli with lesions was determined […], in kidneys of rats after dosing with compound at 205 mg/kg per day; assay type: functional, Kidney
How it was run: (§4)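 5/6 renal ablated male Munich Wistar rats received drug in drinking water: 205 mg/kg/day, or 68 mg/kg/day for 9 weeks then 410 mg/kg/day for 4 weeks; controls received water. Kidneys perfused with fixative at end of week 10 (205 group) or week 13. Glomeruli with lesions counted (mesangial proliferation, tubular hyaline casts, cortical interstitial inflammation, hydronephrosis); mean ± SEM.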

Mus musculus [16] = experiment: Activity at 10 mg/kg given perorally against mortality in a pulmonary thromboembolism model in mice (10 animals) at 1 hr; assay type: functional; settings: route oral; how it was run: as §3
Rattus norvegicus [17] = experiment: Concentration of thromboxane in urine of rats with 5/6 nephrectomy; when treated with compound at 410 mg/kg per day (n=4); assay type: functional, organism-based; how it was run: as §2
Rattus norvegicus [18] = experiment: Percent inhibition of thromboxane from control in urine of rats with 5/6 nephrectomy at 68 mg/kg per day; assay type: functional; how it was run: as §2
Rattus norvegicus [19] = experiment: Concentration of thromboxane in serum of rats with 5/6 nephrectomy; when treated with compound at 205 mg/kg per day (n=4); assay type: functional, organism-based; how it was run: as §2
Rattus norvegicus [20] = experiment: Concentration of thromboxane in urine of rats with 5/6 nephrectomy; when treated with compound at 68 mg/kg per day (n=4); assay type: functional, organism-based; how it was run: as §2
Mus musculus [21] = experiment: Activity at 25 mg/kg given intravenously against mortality in a pulmonary thromboembolism model in mice (10 animals) at 3 hr; assay type: functional; settings: route intravenous; how it was run: as §1
Rattus norvegicus [22] = experiment: Percent inhibition of thromboxane from control in urine of rats with 5/6 nephrectomy at 410 mg/kg per day; assay type: functional; how it was run: as §2
Rattus norvegicus [23] = experiment: Percent inhibition of thromboxane from control in serum of rats with 5/6 nephrectomy at 205 mg/kg per day; assay type: functional; how it was run: as §2
Rattus norvegicus [24] = experiment: Effect of TXA2 Synthetase inhibition (perorally) upon inflammation in carrageenan induced rat paw edema in rats
Rattus norvegicus [25] = experiment: Percent inhibition of thromboxane from control in urine of rats with 5/6 nephrectomy at 205 mg/kg per day; assay type: functional; how it was run: as §2
Mus musculus [26] = experiment: Activity at 10 mg/kg given perorally against mortality in a pulmonary thromboembolism model in mice (10 animals) at -1h following oral administration; assay type: functional; how it was run: as §3
Rattus norvegicus [27] = species on record: Rattus norvegicus; experiment: Effect of TXA2 Synthetase inhibition (perorally) upon inflammation in rat adjuvant-induced arthritis model; assay type: functional
Rattus norvegicus [28] = experiment: Percent inhibition of thromboxane from control in serum of rats with 5/6 nephrectomy at 410 mg/kg per day; assay type: functional; how it was run: as §2
Rattus norvegicus [29] = experiment: Total glomeruli with lesions was determined […], in kidneys of rats after dosing at 68 mg/kg per day for 9 weeks following by dosing with 410 mg/kg/day for 4 weeks; assay type: functional, Kidney; how it was run: as §4
Mus musculus [30] = species on record: Mus musculus; experiment: Effect of TXA2 Synthetase inhibition (perorally) upon inflammation in phenoylquinone-induced writhing in mice; assay type: functional
Mus musculus [31] = experiment: Activity at 6.25 mg/kg given intravenously against mortality in a pulmonary thromboembolism model in mice (10 animals) at 3 hr; assay type: functional; settings: route intravenous; how it was run: as §1
Mus musculus [32] = experiment: Activity at 10 mg/kg given perorally against mortality in a pulmonary thromboembolism model in mice (10 animals) at -5h following oral administration; assay type: functional; how it was run: as §3
Mus musculus [33] = experiment: Effect of TXA2 Synthetase inhibition (perorally) upon inflammation in oxazolone induced delayed hypersensitivity ear edema in mice; assay type: functional
How it was run: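 Oxazolone-induced delayed hypersensitivity ear edema in mice; test material dosed orally at 25 mg/kg.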

SMILES: CCOC(=O)/C(C)=C\c1ccc(Cc2cccnc2)n1C
inhibition (Homo sapiens [3]): 49%

SMILES: CCOC(=O)[C@H](CCc1ccccc1)N[C@@H](C)C(=O)N1CCC[C@H]1C(=O)O
ED (Rattus norvegicus [4]): 4 mg/kg

SMILES: CCn1c(/C=C(/C)C(=O)O)ccc1Cc1cccnc1
Relative potency [5]: 45 | survival at 20 mg/kg (Mus musculus [6]): 10% | survival at 10 mg/kg (Mus musculus [7]): 10%

SMILES: C/C(=C/c1ccc(Cn2ccnc2)n1C)C(=O)O
Concentration (Rattus norvegicus [8]): 36 ng/day | Dose (Mus musculus [9]): 2 mg mouse-1 | survival at 12.5 mg/kg (Mus musculus [10]): 70% | Concentration (Rattus norvegicus [11]): 45 ng/day | Dose (Mus musculus [12]): 0.5 mg mouse-1 | survival at 10 mg/kg (Mus musculus [13]): 10% | survival at 10 mg/kg (Mus musculus [14]): 40% | Total glomeruli (Rattus norvegicus [15]): 13 | survival at 10 mg/kg (Mus musculus [16]): 50% | Concentration (Rattus norvegicus [17]): 59 ng/day | Relative potency [5]: 2.2 | inhibition in vivo at 68 mg/kg/day (Rattus norvegicus [18]): 78.9% | Concentration (Rattus norvegicus [19]): 10 ng/day | Concentration (Rattus norvegicus [20]): 42 ng/day | survival at 25 mg/kg (Mus musculus [21]): 90% | inhibition in vivo at 410 mg/kg/day (Rattus norvegicus [22]): 70.4% | inhibition in vivo at 205 mg/kg/day (Rattus norvegicus [23]): 98% | Dose (Rattus norvegicus [24]): 10 mg rat-1 | inhibition in vivo at 205 mg/kg/day (Rattus norvegicus [25]): 77.4% | survival at 10 mg/kg (Mus musculus [26]): 40% | Dose (Rattus norvegicus [27]): 4.25 mg rat-1 | inhibition in vivo at 410 mg/kg/day (Rattus norvegicus [28]): 92.8% | Total glomeruli (Rattus norvegicus [29]): 8 | Dose (Mus musculus [30]): 3 mg mouse-1 | survival at 6.25 mg/kg (Mus musculus [31]): 70% | survival at 10 mg/kg (Mus musculus [32]): 30% | Dose (Mus musculus [33]): 25 mg/kg

SMILES: C/C(=C/c1ccc(Cc2cccnc2)n1-c1ccccc1)C(=O)O
Relative potency [5]: 0.08

SMILES: C/C(=C/c1ccc(Cc2cccnc2)n1C)C(=O)O
Relative potency [5]: 46 | survival at 20 mg/kg (Mus musculus [6]): 30% | survival at 10 mg/kg (Mus musculus [7]): 0%

SMILES: C/C(=C/c1cc(Cc2cccnc2)n(C(C)(C)C)c1)C(=O)O
Relative potency [5]: 43 | survival at 10 mg/kg (Mus musculus [7]): 30%

The next lines start with results.

IC50 (Homo sapiens [2]): 180 µM
SMILES: CCOC(=O)/C(C)=C\c1ccc(Cc2cccnc2)n1-c1ccccc1
Relative potency (Homo sapiens [1]): 0.01

IC50 (Homo sapiens [2]): 57 µM
SMILES: CCOC(=O)/C(C)=C\c1ccc(Cc2cccnc2)n1CC(C)(C)C
Relative potency (Homo sapiens [1]): 0.03

Relative potency [5]: 0.24
SMILES: C/C(=C/c1ccc(Cc2cccnc2)n1CC(C)(C)C)C(=O)O

IC50 (Homo sapiens [2]): 8.9 µM
SMILES: CCOC(=O)/C=C\c1ccc(Cn2ccnc2)n1C
Relative potency (Homo sapiens [1]): 0.25

Relative potency [5]: 0.24
SMILES: C/C(=C\c1ccc(Cn2ccnc2)[nH]1)C(=O)O

IC50 (Homo sapiens [2]): 1.8 µM
SMILES: CCOC(=O)/C(C)=C/c1cc(Cn2ccnc2)n(C)c1
Relative potency (Homo sapiens [1]): 1.1

Reference: ChEMBL document CHEMBL1124451, “[(1H-imidazol-1-yl)methyl]- and [(3-pyridinyl)methyl]pyrroles as thromboxane synthetase inhibitors” (J Med Chem, 1989)
